Test results reported in ChEMBL document CHEMBL4390653, “Potential anti-herpes and cytotoxic action of novel semisynthetic digitoxigenin-derivatives” (Eur J Med Chem, 2019).

How the values were obtained:
Human alphaherpesvirus 1 [1] = test: Potency index, ratio of IC50 for acyclovir to IC50 for test compound for antiviral activity against acyclovir-sensitive Herpes simplex virus 1 KOS infected in African green monkey Vero cells assessed as inhibition of viral replication after 48 hrs by naphthol blue-black staining-based plaque reduction assay; format: functional, strain KOS
[2] = Cytotoxicity against African green monkey Vero cells assessed as reduction in cell viability after 48 hrs by SRB assay; format: cell-based; details: chlorocebus sabaeus
Method in brief: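 Vero cells in MEM with 10% FBS, seeded at 2.5 × 10^4 cells/well. Exposed to a range of concentrations for 48 h at 37 °C, 5% CO2, then sulforhodamine B total-protein staining. CC50 is the concentration reducing viability by 50% versus untreated controls, from nonlinear regression; mean ± SD of three independent experiments.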

Human alphaherpesvirus 1 [3] = test: (§1) Antiviral activity against acyclovir-sensitive Herpes simplex virus 1 KOS infected in African green monkey Vero cells assessed as inhibition of viral replication after 48 hrs by naphthol blue-black staining-based plaque reduction assay; format: functional, organism-based; details: Human alphaherpesvirus 1, strain KOS
Method in brief: (§2)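 Vero cells in MEM with 10% FBS, 37 °C, 5% CO2. Confluent monolayers (2.5 × 10^5 cells/well) infected with about 100 PFU for 1 h at 37 °C. Non-cytotoxic concentrations were added after infection. Cells were then PBS-washed and overlaid with MEM plus 1.5% carboxymethylcellulose, with or without compound, for 48 h. Fixed, naphthol blue-black stained, plaques counted under a stereomicroscope. IC50 versus untreated controls by nonlinear regression; mean of three independent experiments.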

[4] = as §1, with “Selectivity index, ratio of Cytotoxicity against African green monkey Vero cells assessed as reduction in cell viability after 48 hrs by SRB assay to Antiviral” for “Antiviral”; format: toxicity; details: Vero cells infected with HSV-1 KOS, read-out: Ratio CC50/IC50
Method in brief: (§3)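 Selectivity index = CC50 in Vero cells (SRB, 48 h) divided by plaque-reduction IC50 for the same virus strain.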

Human alphaherpesvirus 1 [5] = test: (§4) Antiviral activity against acyclovir-resistant Herpes simplex virus 1 29-R infected in African green monkey Vero cells assessed as inhibition of viral replication after 48 hrs by naphthol blue-black staining-based plaque reduction assay; format: functional, organism-based; details: Human alphaherpesvirus 1, 29-R, Vero, 48 h; read-out: IC50; method in brief: as §2
[6] = as §4, with “Selectivity index, ratio of Cytotoxicity against African green monkey Vero cells assessed as reduction in cell viability after 48 hrs by SRB assay to Antiviral” for “Antiviral”; format: toxicity; details: Vero cells infected with HSV-1 29-R, read-out: Ratio CC50/IC50; method in brief: as §3
Human alphaherpesvirus 2 [7] = test: (§5) Antiviral activity against Herpes simplex virus 2-333 infected in African green monkey Vero cells assessed as inhibition of viral replication after 48 hrs by naphthol blue-black staining-based plaque reduction assay; format: functional, organism-based; details: Human alphaherpesvirus 2, 333, Vero; method in brief: as §2
[8] = as §5, with “Selectivity index, ratio of Cytotoxicity against African green monkey Vero cells assessed as reduction in cell viability after 48 hrs by SRB assay to Antiviral” for “Antiviral”; format: toxicity; details: Vero cells infected with HSV-2 333, read-out: Ratio CC50/IC50; method in brief: as §3
Human alphaherpesvirus 2 [9] = test: Potency index, ratio of IC50 for acyclovir to IC50 for test compound for antiviral activity against Herpes simplex virus 2-333 infected in African green monkey Vero cells assessed as inhibition of viral replication after 48 hrs by naphthol blue-black staining-based plaque reduction assay; format: functional
HCT-8 = test: Cytotoxicity against human HCT8 cells assessed as inhibition of cell viability after 48 hrs by SRB assay; format: functional, cell-based; details: HCT-8, 48 h
Method in brief: (§6)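 Cells seeded at 2.5 × 10^4 per well and exposed to a concentration range for 48 h, then SRB total-protein stain. PC3 grown in phenol-red-free DMEM with 1% glutamine; LNCaP in phenol-red-free RPMI 1640 with glutamine and non-essential amino acids. HCT-8 and H460 in RPMI 1640. MRC-5 (plus glutamine and non-essential amino acids) and primary gingival fibroblasts in DMEM. All media had 10% FBS, 37 °C, 5% CO2. Paclitaxel was the reference. IC50 versus untreated controls by nonlinear regression, three independent experiments.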

LNCaP = test: Cytotoxicity against human LNCAP cells assessed as inhibition of cell viability after 48 hrs by SRB assay; format: functional, cell-based; method in brief: as §6
PC-3 = test: Cytotoxicity against human PC3 cells assessed as inhibition of cell viability after 48 hrs by SRB assay; format: functional, cell-based; details: PC-3, 48 h; method in brief: as §6
NCI-H460 = test: Cytotoxicity against human H460 cells assessed as inhibition of cell viability after 48 hrs by SRB assay; format: functional, cell-based; details: NCI-H460, 48 h; method in brief: as §6
MRC5 = test: Cytotoxicity against human MRC5 cells assessed as inhibition of cell viability after 48 hrs by SRB assay; format: cell-based; details: MRC5, 48 h; method in brief: as §6
[10] = Cytotoxicity against human HGF cells assessed as inhibition of cell viability after 48 hrs by SRB assay; format: cell-based; method in brief: as §6
[11] = Inhibition of porcine cortex Na+/K+-ATPase alpha1/2/3 subunit using ATP as substrate preincubated for 30 mins followed by substrate addition and measured after 30 mins by malachite green reagent-based assay; set-up: species or system Sus scrofa
A549 = test: Cytotoxicity against human A549 cells assessed as inhibition of cell viability after 48 hrs by SRB assay; format: functional, cell-based; details: A549, 48 h

| SMILES | Ratio IC50 (Human alphaherpesvirus 1 [1]) | CC50 at 48 h [2] | IC50 (Human alphaherpesvirus 1 [3]) | selectivity ratio at 48 h [4] | IC50 (Human alphaherpesvirus 1 [5]) | selectivity ratio at 48 h [6] | IC50 (Human alphaherpesvirus 2 [7]) | selectivity ratio at 48 h [8] | Ratio IC50 (Human alphaherpesvirus 2 [9]) | IC50 (HCT-8) | IC50 (LNCaP) | IC50 (PC-3) | IC50 (NCI-H460) | IC50 (MRC5) | IC50 [10] | IC50 [11] | IC50 (A549) |
| --- | --- | --- | --- | --- | --- | --- | --- | --- | --- | --- | --- | --- | --- | --- | --- | --- | --- |
| C[C@]12CC[C@H](NC(=O)CO)C[C@H]1CC[C@@H]1[C@@H]2CC[C@]2(C)[C@@H](C3=CC(=O)OC3)CC[C@]12O | 6 | > 300000 nM | 240 nM | > 1250 | 190 nM | > 1580 | 300 nM | > 1000 | 11 | 690 nM | 810 nM | 420 nM | 260 nM | 250 nM | 1670 nM | 843 nM | – |
| C[C@@H](O)[C@H](O)[C@@H](O)CCN[C@H]1CC[C@@]2(C)[C@H](CC[C@@H]3[C@@H]2CC[C@]2(C)[C@@H](C4=CC(=O)OC4)CC[C@]32O)C1 | – | > 300000 nM | 1460 nM | > 206 | 3230 nM | > 92.9 | 1270 nM | > 236 | – | 1250 nM | 2460 nM | 1220 nM | 370 nM | 550 nM | 2550 nM | 2040 nM | 680 nM |
| C[C@]12CC[C@H](NC(=O)CNc3ccc(C#N)cc3)C[C@H]1CC[C@@H]1[C@@H]2CC[C@]2(C)[C@@H](C3=CC(=O)OC3)CC[C@]12O | – | > 300000 nM | 600 nM | > 500 | 420 nM | > 714 | 1000 nM | > 300 | – | 1250 nM | 2080 nM | 910 nM | 250 nM | 1060 nM | 2090 nM | 4160 nM | 540 nM |
| C[C@]12CC[C@H](NC(=O)CNCCO)C[C@H]1CC[C@@H]1[C@@H]2CC[C@]2(C)[C@@H](C3=CC(=O)OC3)CC[C@]12O | 6 | > 300000 nM | 230 nM | > 1300 | 180 nM | > 1670 | 270 nM | > 1110 | 12 | 90 nM | 130 nM | 180 nM | 70 nM | 130 nM | 660 nM | 1990 nM | 190 nM |
